The source made the active and inactive calls. No cut-off for these calls is given here.
Legend:
Oryctolagus cuniculus [1] = organism: Oryctolagus cuniculus; assay: Activation of troponin in rabbit fast skeletal muscle fibers assessed as increase in calcium stimulated activity by measuring compound concentration that produces 40% increase in myofibril ATPase activity at 25% of calcium concentration needed for maximal response by pyruvate kinase/lactate dehydrogenase-coupled based assay
In short: (§1)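 Myofibril ATPase rate (used as a surrogate for force), with fast-skeletal myofibrils from rabbit muscle. For cardiac and slow-skeletal activity, mixed sarcomeres combine myosin and thin-filament preparations from fast, slow or cardiac muscle. AC40 is the concentration giving a 40% increase in ATPase activity at 25% of the calcium level needed for a maximal response in control preparations. Duplicate experiments.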

Oryctolagus cuniculus [2] = organism: Oryctolagus cuniculus; assay: Activation of troponin in rabbit fast skeletal muscle fibers assessed as increase in calcium stimulated activity by measuring compound concentration that produces 30% increase in tension at 25% of calcium concentration needed for maximal response by […]
In short: (§2)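 Skinned-fiber tension assay on a mounted fiber, measuring the force–calcium relationship. Fast fibers are rabbit psoas; slow fibers are primarily slow rabbit semimembranosus. DF30 is the concentration giving a 30% increase in tension at 25% of the calcium level needed for a maximal response in control preparations.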

Canis familiaris = assay: Volume of distribution at steady state in Beagle dog at 1 mg/kg, po or 1 mg/kg iv via bolus by HPLC method; assay type: ADME, organism-based, Canis lupus familiaris; conditions: in vivo
In short: (§3)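 Pharmacokinetics at a dose of 1 mg/kg, comparing oral and intravenous administration to derive bioavailability, clearance and steady-state volume of distribution. In rats, compounds were dosed as crystalline suspensions.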

[3] = Extraction ratio in rat liver microsomes measured up to 90 mins by HPLC/MS/MS analysis; assay type: ADME, microsome; conditions: read-out: ERH
Rattus norvegicus [4] = assay: Oral bioavailability in Sprague-Dawley rat at 1 mg/kg by HPLC method; assay type: ADME, organism-based; conditions: in vivo; in short: as §3
Cytochrome P450 1A2 [5] = target: T1, Cytochrome P450 1A2 (Homo sapiens, UniProt P05177); assay: Time dependent inhibition of CYP1A2 in human liver microsomes using phenacetin as substrate preincubated for 30 mins followed by NADP addition; conditions: TDE = time-dependent effect
T1 sequence (P05177 whole entry): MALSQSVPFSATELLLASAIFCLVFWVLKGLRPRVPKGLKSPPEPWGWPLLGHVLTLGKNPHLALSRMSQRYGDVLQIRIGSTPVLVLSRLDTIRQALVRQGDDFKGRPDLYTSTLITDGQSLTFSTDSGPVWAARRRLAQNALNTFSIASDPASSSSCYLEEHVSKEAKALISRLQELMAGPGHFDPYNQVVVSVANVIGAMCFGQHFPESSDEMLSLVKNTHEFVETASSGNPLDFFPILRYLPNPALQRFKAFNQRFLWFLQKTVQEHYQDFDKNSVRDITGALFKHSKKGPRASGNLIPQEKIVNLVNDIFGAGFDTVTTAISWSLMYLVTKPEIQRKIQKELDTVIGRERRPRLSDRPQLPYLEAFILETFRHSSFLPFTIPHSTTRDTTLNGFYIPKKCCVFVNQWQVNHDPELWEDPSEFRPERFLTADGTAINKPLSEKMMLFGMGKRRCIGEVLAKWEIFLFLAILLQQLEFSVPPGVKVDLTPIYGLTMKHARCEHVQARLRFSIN

[6] = (§4) Volume of distribution at steady state in Sprague-Dawley rat at 1 mg/kg, po or 1 mg/kg iv via bolus by HPLC method; assay type: ADME, organism-based; conditions: Sprague-Dawley, in vivo, read-out: Vdss; in short: as §3
[7] = Apparent permeability of the compound in human Caco2 cells; assay type: ADME, cell-based; conditions: caco-2
[8] = Extraction ratio in human liver microsomes measured up to 90 mins by HPLC/MS/MS analysis; assay type: ADME, microsome; conditions: read-out: ERH
[9] = Fraction unbound in rat plasma at 5 uM after 6 hrs by equilibrium dialysis based HPLC method; assay type: ADME, cell-free
Cytochrome P450 1A2 [10] = target: T1, Cytochrome P450 1A2; assay: Inhibition of CYP1A2 in human liver microsomes using phenacetin as substrate in presence of NADP; assay type: ADME
[11] = Extraction ratio in mouse liver microsomes measured up to 90 mins by HPLC/MS/MS analysis; assay type: ADME, microsome; conditions: read-out: ERH
[12] = Fraction unbound in human plasma at 5 uM after 6 hrs by equilibrium dialysis based HPLC method; assay type: ADME, cell-free
[13] = Oral bioavailability in Beagle dog at 1 mg/kg by HPLC method; assay type: ADME, organism-based, Canis lupus familiaris; conditions: in vivo; in short: as §3
Mus musculus = assay: Volume of distribution at steady state in mouse at 1 mg/kg, po or 1 mg/kg iv via bolus by HPLC method; assay type: ADME, organism-based; conditions: in vivo; in short: as §3
Rattus norvegicus [14] = assay: Increase in muscle force in rat extensor digitorum longus muscle dosed systemically measured every two mins by in situ live fiber activity assay; assay type: functional, organism-based
[15] = Oral bioavailability in mouse at 1 mg/kg by HPLC method; assay type: ADME, organism-based; conditions: in vivo; in short: as §3
[16] = Extraction ratio in dog liver microsomes measured up to 90 mins by HPLC/MS/MS analysis; assay type: ADME, Canis lupus familiaris, microsome; conditions: read-out: ERH
Rattus norvegicus [17] = assay: as §4; assay type: ADME, organism-based; conditions: in vivo; in short: as §3
Oryctolagus cuniculus [18] = organism: Oryctolagus cuniculus; assay: Activation of troponin C in rabbit primarily slow semi membranosus muscle fibers assessed as increase in calcium level by skinned fiber assay; in short: as §2
Bos taurus [19] = organism: Bos taurus; assay: Activation of troponin C in bovine masseter slow skeletal muscle fibers assessed as increase in calcium stimulated activity by measuring compound concentration that produces 40% increase in myofibril ATPase activity at 25% of calcium concentration needed for maximal response by pyruvate kinase/lactate dehydrogenase-coupled based assay; in short: as §1
Oryctolagus cuniculus [20] = organism: Oryctolagus cuniculus; assay: Activation of troponin in rabbit primarily fast psoas muscle fibers assessed as increase in calcium level by skinned fiber assay; in short: as §2
Bos taurus [21] = organism: Bos taurus; assay: Activation of troponin C in […] bovine cardiac muscle fibers assessed as increase in calcium stimulated activity by measuring compound concentration that produces 40% increase in myofibril ATPase activity at 25% of calcium concentration needed for maximal response by pyruvate kinase/lactate dehydrogenase-coupled based assay; in short: as §1

SMILES: C#Cc1cnc2oc(=O)n(C(CC)CC)c2n1
- EC40 (Oryctolagus cuniculus [1]): > 39.2 µM

SMILES: CCC(CC)n1c(=O)[nH]c2ncc(C#N)nc21
- EC40 (Oryctolagus cuniculus [1]): 36.3 µM

SMILES: C[C@H](c1ccccc1)n1c(=O)[nH]c2ncc(-c3ccco3)nc21
- EC40 (Oryctolagus cuniculus [1]): > 49 µM

SMILES: CCC(CC)n1c(=O)[nH]c2ncc(C)nc21
- EC40 (Oryctolagus cuniculus [1]): 2 µM
- EC30 (Oryctolagus cuniculus [2]): 4.4 µM

SMILES: C#Cc1cnc2nc(OC)n(C(CC)CC)c2n1
- EC40 (Oryctolagus cuniculus [1]): > 39.2 µM

SMILES: C#Cc1cnc2nc(O)n(C(CC)CC)c2n1 [TIRASEMTIV]
- Vdss (Canis familiaris): 1.7 L/kg
- hepatic extraction ratio at 1.5 h [3]: 0.26 to 0.3
- F (Rattus norvegicus [4]): 98%
- inhibition (INH) (Cytochrome P450 1A2 [5]): Tde
- Vd [6]: 0.8 to 2.6 L/kg
- Papp [7]: > 50 ×10⁻⁶ cm/s
- hepatic extraction ratio at 1.5 h [8]: < 0.2
- EC40 (Oryctolagus cuniculus [1]): 0.1 µM
- Fu [9]: 6.9%
- IC50 (Cytochrome P450 1A2 [10]): 20 µM
- hepatic extraction ratio at 1.5 h [11]: 0.24
- EC30 (Oryctolagus cuniculus [2]): 0.3 µM
- Fu [12]: 1.9%
- bioavailability [13]: 93%
- Vdss (Mus musculus): 1 L/kg
- Activity (Rattus norvegicus [14]): Dose-dependent effect
- bioavailability [15]: 43%
- hepatic extraction ratio at 1.5 h [16]: < 0.21

SMILES: CC[C@H](C)n1c(O)nc2ncc(Br)nc21
- hepatic extraction ratio at 1.5 h [3]: 0.3
- hepatic extraction ratio at 1.5 h [8]: < 0.2

SMILES: C[C@@H](c1ccccc1)n1c(=O)[nH]c2ncc(-c3ccccc3)nc21
- EC40 (Oryctolagus cuniculus [1]): > 49 µM

SMILES: COc1cnc2[nH]c(=O)n([C@@H](C)c3ccccc3)c2n1
- EC40 (Oryctolagus cuniculus [1]): 8.9 µM

SMILES: CCC(CC)n1c(O)nc2ncc(C#N)nc21
- hepatic extraction ratio at 1.5 h [3]: < 0.2
- hepatic extraction ratio at 1.5 h [8]: < 0.2

SMILES: CCC(CC)n1c(=O)[nH]c2ncc(Br)nc21
- EC40 (Oryctolagus cuniculus [1]): 0.3 µM
- EC30 (Oryctolagus cuniculus [2]): 0.4 µM

SMILES: CC#Cc1cnc2[nH]c(=O)n(C(CC)CC)c2n1
- EC40 (Oryctolagus cuniculus [1]): > 49 µM

SMILES: CCC(CC)n1c(O)nc2ncc(Br)nc21
- hepatic extraction ratio at 1.5 h [3]: 0.4
- F (Rattus norvegicus [4]): 62%
- Vdss (Rattus norvegicus [17]): 6.5 L/kg
- hepatic extraction ratio at 1.5 h [8]: < 0.2
- Fu [9]: 1.3%
- Fu [12]: 0.5%

SMILES: O=c1[nH]c2ncc(-c3ccco3)nc2n1Cc1ccccc1
- EC40 (Oryctolagus cuniculus [1]): > 49 µM

SMILES: C[C@@H](c1ccccc1)n1c(=O)[nH]c2ncc(Br)nc21
- EC40 (Oryctolagus cuniculus [1]): 1.6 µM
- EC30 (Oryctolagus cuniculus [2]): 3 µM

SMILES: CC(C)n1c(=O)[nH]c2ncc(Br)nc21
- EC40 (Oryctolagus cuniculus [1]): 6 µM
- EC30 (Oryctolagus cuniculus [2]): 2.2 µM

SMILES: CCc1cnc2[nH]c(=O)n([C@@H](C)c3ccccc3)c2n1
- EC40 (Oryctolagus cuniculus [1]): 21.8 µM

SMILES: CCC(CC)n1c(O)nc2ncc(OC)nc21
- hepatic extraction ratio at 1.5 h [3]: > 0.7
- hepatic extraction ratio at 1.5 h [8]: < 0.2

SMILES: CC(C)(C)n1c(O)nc2ncc(Br)nc21
- hepatic extraction ratio at 1.5 h [3]: 0.3
- hepatic extraction ratio at 1.5 h [8]: 0.2

SMILES: CCC(CC)n1c(=O)[nH]c2ncc(C(F)(F)F)nc21
- EC40 (Oryctolagus cuniculus [1]): 11.3 µM

SMILES: CCC(CC)n1c(=O)[nH]c2nccnc21
- EC40 (Oryctolagus cuniculus [1]): 14 µM

SMILES: CC(C)(C)n1c(=O)[nH]c2ncc(Br)nc21
- EC40 (Oryctolagus cuniculus [1]): 0.8 µM
- EC30 (Oryctolagus cuniculus [2]): 4.6 µM

SMILES: C[C@@H](c1ccccc1)n1c(O)nc2ncc(Br)nc21
- hepatic extraction ratio at 1.5 h [3]: 0.5
- hepatic extraction ratio at 1.5 h [8]: < 0.3

SMILES: CCC(CC)n1c(=O)[nH]c2ncc(OC)nc21
- EC40 (Oryctolagus cuniculus [1]): 2.2 µM

SMILES: C=Cc1cnc2[nH]c(=O)n([C@@H](C)c3ccccc3)c2n1
- EC40 (Oryctolagus cuniculus [1]): 3.5 µM
- EC30 (Oryctolagus cuniculus [2]): 4.6 µM

SMILES: O=c1[nH]c2ncc(Br)nc2n1C1CCCCC1
- EC40 (Oryctolagus cuniculus [1]): 10 µM

SMILES: O=c1[nH]c2ncc(Br)nc2n1C1CC1
- EC40 (Oryctolagus cuniculus [1]): > 49 µM

SMILES: CCC(CC)n1c(O)nc2ncc(C(F)(F)F)nc21
- hepatic extraction ratio at 1.5 h [3]: 0.2
- hepatic extraction ratio at 1.5 h [8]: < 0.2

SMILES: C[C@@H](c1ccccc1)n1c(=O)[nH]c2ncc(-c3ccco3)nc21
- Activity (Oryctolagus cuniculus [18]): inactive
- EC40 (Bos taurus [19]): > 39 µM
- EC40 (Oryctolagus cuniculus [1]): 7 µM
- EC30 (Oryctolagus cuniculus [2]): 30.6 µM
- Activity (Oryctolagus cuniculus [20]): Active
- EC40 (Bos taurus [21]): > 49 µM

SMILES: CCC(CC)n1c(O)nc2ncc(C)nc21
- hepatic extraction ratio at 1.5 h [3]: 0.7
- hepatic extraction ratio at 1.5 h [8]: < 0.2

SMILES: C=Cc1cnc2[nH]c(=O)n(C(CC)CC)c2n1
- hepatic extraction ratio at 1.5 h [3]: > 0.7
- hepatic extraction ratio at 1.5 h [8]: 0.5
- EC40 (Oryctolagus cuniculus [1]): 1.1 µM
- EC30 (Oryctolagus cuniculus [2]): 1.1 µM

SMILES: CSc1cnc2[nH]c(=O)n([C@@H](C)c3ccccc3)c2n1
- EC40 (Oryctolagus cuniculus [1]): 2.6 µM
- EC30 (Oryctolagus cuniculus [2]): 3.8 µM

SMILES: CCC(CC)n1c(=O)[nH]c2ncc(Cl)nc21
- hepatic extraction ratio at 1.5 h [3]: 0.4
- F (Rattus norvegicus [4]): 100%
- Vdss (Rattus norvegicus [17]): 3.4 L/kg
- hepatic extraction ratio at 1.5 h [8]: < 0.2
- EC40 (Oryctolagus cuniculus [1]): 0.5 µM
- Fu [9]: 1.1%
- EC30 (Oryctolagus cuniculus [2]): 0.6 µM
- Fu [12]: 0.8%

SMILES: CC(=O)c1cnc2nc(O)n([C@@H](C)c3ccccc3)c2n1
- EC40 (Oryctolagus cuniculus [1]): > 49 µM

SMILES: C[C@@H](c1ccccc1)n1c(=O)[nH]c2ncc(C#N)nc21
- EC40 (Oryctolagus cuniculus [1]): > 49 µM

SMILES: C[C@@H](c1ccccc1)n1c(=O)[nH]c2ncc(S(C)(=O)=O)nc21
- EC40 (Oryctolagus cuniculus [1]): > 49 µM

SMILES: CC[C@H](C)n1c(=O)[nH]c2ncc(Br)nc21
- EC40 (Oryctolagus cuniculus [1]): 1 µM
- EC30 (Oryctolagus cuniculus [2]): 5.1 µM

Source: ChEMBL document CHEMBL4145557, “Discovery of Tirasemtiv, the First Direct Fast Skeletal Muscle Troponin Activator” (ACS Med Chem Lett, 2018)
